ChEMBL document CHEMBL4350999, “Enhanced tumor retention of NTSR1-targeted agents by employing a hydrophilic cysteine cathepsin inhibitor” (Eur J Med Chem, 2019)
Calls of active or inactive are those of the source. The calls are words filed in the database; no cut-off is given here.

Legend:
[1] = Ratio of drug uptake in SCID mouse xenograted with human HT-29 cells assessed as tumour retention to drug uptake in small intestine of SCID mouse xenografted with human HT-29 cells measured after 4 hrs using 177Lu labelled compound; format: ADME, tissue-based, Tumor/Small intestine
In short: (§1)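 Female SCID mice (5 weeks old) received s.c. flank HT-29 cells (5 × 10^6 in Matrigel). At ~80 mm3, two weeks later, mice were randomized and given 10 μCi (0.37 MBq) of purified 177Lu conjugate i.v. by tail vein. Mice were killed at 4, 24 or 72 h. Tissues were weighed and gamma counted as %ID/g, mean ± SD, n = 5. Tumor-to-tissue ratios were calculated.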

[2] = Ratio of drug uptake in SCID mouse xenograted with human HT-29 cells assessed as tumour retention to drug uptake in muscle of SCID mouse xenografted with human HT-29 cells measured after 72 hrs using 177Lu labelled compound; format: ADME, tissue-based, Tumor/Muscle; in short: as §1
[3] = Ratio of drug uptake in SCID mouse xenograted with human HT-29 cells assessed as tumour retention to drug uptake in muscle of SCID mouse xenografted with human HT-29 cells measured after 4 hrs using 177Lu labelled compound; format: ADME, tissue-based, Tumor/Muscle; in short: as §1
[4] = Ratio of drug uptake in SCID mouse xenograted with human HT-29 cells assessed as tumour retention to drug uptake in large intestine of SCID mouse xenografted with human HT-29 cells measured after 72 hrs using 177Lu labelled compound; format: ADME, tissue-based, Tumor/Large intestine; in short: as §1
[5] = Ratio of drug uptake in SCID mouse xenograted with human HT-29 cells assessed as tumour retention to drug uptake in lung of SCID mouse xenografted with human HT-29 cells measured after 72 hrs using 177Lu labelled compound; format: ADME, tissue-based, Tumor/Lung; in short: as §1
[6] = Ratio of drug uptake in SCID mouse xenograted with human HT-29 cells assessed as tumour retention to drug uptake in kidney of SCID mouse xenografted with human HT-29 cells measured after 72 hrs using 177Lu labelled compound; format: ADME, tissue-based, Tumor/Kidney; in short: as §1
[7] = Ratio of drug uptake in SCID mouse xenograted with human HT-29 cells assessed as tumour retention to drug uptake in spleen of SCID mouse xenografted with human HT-29 cells measured after 24 hrs using 177Lu labelled compound; format: ADME, tissue-based, Tumor/Spleen; in short: as §1
[8] = Ratio of drug uptake in SCID mouse xenograted with human HT-29 cells assessed as tumour retention to drug uptake in liver of SCID mouse xenografted with human HT-29 cells measured after 4 hrs using 177Lu labelled compound; format: ADME, tissue-based, Tumor/Liver; in short: as §1
[9] = Ratio of drug uptake in SCID mouse xenograted with human HT-29 cells assessed as tumour retention to drug uptake in kidney of SCID mouse xenografted with human HT-29 cells measured after 24 hrs using 177Lu labelled compound; format: ADME, tissue-based, Tumor/Kidney; in short: as §1
[10] = Ratio of drug uptake in SCID mouse xenograted with human HT-29 cells assessed as tumour retention to drug uptake in small intestine of SCID mouse xenografted with human HT-29 cells measured after 24 hrs using 177Lu labelled compound; format: ADME, tissue-based, Tumor/Small intestine; in short: as §1
[11] = Ratio of drug uptake in SCID mouse xenograted with human HT-29 cells assessed as tumour retention to drug uptake in large intestine of SCID mouse xenografted with human HT-29 cells measured after 4 hrs using 177Lu labelled compound; format: ADME, tissue-based, Tumor/Large intestine; in short: as §1
[12] = Ratio of drug uptake in SCID mouse xenograted with human HT-29 cells assessed as tumour retention to drug uptake in lung of SCID mouse xenografted with human HT-29 cells measured after 4 hrs using 177Lu labelled compound; format: ADME, tissue-based, Tumor/Lung; in short: as §1
[13] = Ratio of drug uptake in SCID mouse xenograted with human HT-29 cells assessed as tumour retention to drug uptake in blood of SCID mouse xenografted with human HT-29 cells measured after 4 hrs using 177Lu labelled compound; format: ADME, tissue-based, Tumor/Blood; in short: as §1
[14] = Drug localization in endolysosomal vesicles of human HT-29 cells measured at 2 hrs using Eu labelled compound by lysotracker green staining based confocal microscopic analysis; format: ADME, subcellular; settings: ht-29, 2 h
In short: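 HT-29 cells (1.25 × 10^5/well) incubated 2 h at 37 °C with natEu conjugate (5 μM), with or without N1 (20 μM). Lysotracker Green (100 nM) added for 1 h; cells washed, formaldehyde-fixed and imaged confocally at 405/488 nm excitation. Mean pixel intensity normalized to cell count.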

[15] = Drug retention in tumor of mouse xenografted with human HT-29 cells assessed as conjugate adduct formation at 29.6 MBq measured after 72 hrs using 177Lu labelled compound by SDS-PAGE analysis; format: ADME, tissue-based, Neoplasm; settings: in vivo
In short: (§2)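 HT-29 xenograft mice given 800 μCi (29.6 MBq) 177Lu conjugate i.v. and killed at 72 h. Tumor, liver and kidney homogenized in RIPA with protease inhibitor and supernatants run on SDS-PAGE autoradiography. Other supernatant aliquots filtered through 10 kDa MWCO devices to give the % macromolecule-associated radioactivity; n = 3.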

[16] = biological target: T1, Neurotensin receptor type 1 (Homo sapiens, UniProt P30989); assay: Substrate activity at neurotensin receptor in human HT-29 cells assessed as reduction in drug uptake in presence of NTRS1 peptide N1 using Eu labelled compound measured at 2 hrs by lysotracker green staining based confocal microscopic analysis; format: cell-based; design: scale not given: the % may be the effect or the level left
In short: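 HT-29 cells (1.25 × 10^5/well) were given natEu-labeled conjugate (5 μM) with or without NTSR1 peptide N1 (20 μM) for 2 h at 37 °C. LysoTracker Green (100 nM) was added for 1 h. Cells were PBS washed, formaldehyde fixed and imaged by confocal microscopy (ex 405 and 488 nm). Mean pixel intensity was normalized to cell count.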

[17] = biological target: T1, Neurotensin receptor type 1; assay: Displacement of [177Lu] DOTA-beta-ala-[N-alpha-Me8, Dmt11, Tle12] NT6-13 from neurotensin receptor in human HT-29 cells incubated for 45 mins by gamma counter analysis; format: cell-based
In short: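 HT-29 cells (~1 × 10^6) in McCoy's 5A with HEPES and 2 mg/mL BSA, pH 7.4. Incubated 45 min at 37 °C with 177Lu-N1 (100,000 cpm) plus conjugate at 5 nM–1 μM. Cells washed, bound activity gamma-counted, IC50 obtained by nonlinear regression; biological triplicate.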

[18] = Drug retention in kidney of mouse xenografted with human HT-29 cells assessed as tissue-conjugate adduct formation at 29.6 MBq measured after 72 hrs using 177Lu labelled compound by SDS-PAGE analysis; format: ADME, tissue-based; settings: in vivo; in short: as §2
[19] = Stability of 177Lu labelled compound in human serum assessed as parent compound remaining at 37 degC after 3 hrs by RP-HPLC analysis; format: ADME, cell-free; settings: read-out: Stability
In short: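 Radioconjugate (1.5 mCi, 55.5 MBq) was incubated in 300 μL human serum at 37 °C. At 1, 3 and 24 h, acetonitrile was added and samples were spun at 12,000×g for 5 min. Supernatant was dried under nitrogen, reconstituted in water and analyzed by radio-HPLC.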

[20] = biological target: Procathepsin L (Homo sapiens, UniProt P07711); assay: Binding affinity to cathepsin L in human HT-29 cells assessed as intracellular adduct formation at 0.74 MBq incubated for 4 hrs using 177Lu labelled compound by SDS-PAGE analysis; format: cell-based; design: dose or concentration left out as unconfirmed
In short: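 HT-29 cells (1 × 10^6/well) incubated 4 h at 37 °C with 177Lu conjugate (20 μCi, 0.74 MBq) in 1 mL medium, with or without E-64 (10 μM) or NTSR1 peptide N1 (20 μM). Cells washed and refed; at set times cells pooled, RIPA-lysed with protease inhibitor. Lysates heated 85 °C 2 min, run on 16% tris-glycine SDS-PAGE, and phosphor autoradiography taken after 72 h exposure.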

T1 sequence (P30989 whole entry): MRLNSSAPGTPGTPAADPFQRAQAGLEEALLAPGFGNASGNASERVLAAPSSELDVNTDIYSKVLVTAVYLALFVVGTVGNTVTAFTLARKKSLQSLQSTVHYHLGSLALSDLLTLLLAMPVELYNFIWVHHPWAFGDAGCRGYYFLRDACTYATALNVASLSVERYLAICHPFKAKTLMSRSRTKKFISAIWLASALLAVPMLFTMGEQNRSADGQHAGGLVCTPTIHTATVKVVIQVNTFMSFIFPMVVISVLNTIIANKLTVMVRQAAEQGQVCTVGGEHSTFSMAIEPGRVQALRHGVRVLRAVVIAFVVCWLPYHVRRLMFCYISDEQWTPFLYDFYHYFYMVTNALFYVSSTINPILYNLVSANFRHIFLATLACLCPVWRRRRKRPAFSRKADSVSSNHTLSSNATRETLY
Procathepsin L, sequence (P07711 114-333 limits assumed): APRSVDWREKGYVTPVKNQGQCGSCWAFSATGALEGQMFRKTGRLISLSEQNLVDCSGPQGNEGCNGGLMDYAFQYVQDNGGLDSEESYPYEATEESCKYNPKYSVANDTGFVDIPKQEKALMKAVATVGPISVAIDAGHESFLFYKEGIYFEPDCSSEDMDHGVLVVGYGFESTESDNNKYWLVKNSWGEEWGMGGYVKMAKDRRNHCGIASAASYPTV

Ratio [1]	Ratio [2]	Ratio [3]	Ratio [4]	Ratio [5]	Ratio [6]	Ratio [7]	Ratio [8]	Ratio [9]	Ratio [10]	Ratio [11]	Ratio [12]	Kp at 4 h [13]	Drug uptake [14]	Drug uptake [15]	Activity [16] [%]	IC50 [17] [nM]	Drug uptake [18]	remaining at 3 h [19] [%]	Activity [20]	SMILES
1.3	16	15	1.9	2.6	0.09	0.7	0.2	0.15	2	2.7	1.9	6.5	–	–	–	–	–	–	–	Cc1cc(C)c(C(=O)OCC(=O)[C@H](CCCCNC(=O)CNC(=O)[C@@H](CO)NC(=O)[C@@H](CO)NC(=O)[C@@H](CO)NC(=O)Cn2cc(C[C@H](NC(=O)CN3CCN(CC(=O)O)CCN(CC(=O)O)CCN(CC(=O)O)CC3)C(=O)N[C@H](CO)C(=O)N[C@H](CO)C(=O)N[C@H](CO)C(=O)N[C@@H](CCCCN)C(=O)N3CCC[C@H]3C(=O)N(C)[C@@H](CCCNC(=N)N)C(=O)N[C@@H](CCCNC(=N)N)C(=O)N3CCC[C@H]3C(=O)N[C@@H](Cc3c(C)cc(O)cc3C)C(=O)N[C@H](C(=O)N[C@@H](CC(C)C)C(=O)O)C(C)(C)C)nn2)NC(=O)[C@H](Cc2ccccc2)NC(=O)OCc2ccccc2)c(C)c1
–	–	–	–	–	–	–	–	–	–	–	–	–	Active	Not Active	65	63	Not Active	74.3	inactive	Cc1cc(O)cc(C)c1C[C@H](NC(=O)[C@@H]1CCCN1C(=O)[C@H](CCCNC(=N)N)NC(=O)[C@H](CCCNC(=N)N)N(C)C(=O)[C@@H]1CCCN1C(=O)[C@H](CCCCN)NC(=O)[C@@H](CO)NC(=O)[C@@H](CO)NC(=O)[C@@H](CO)NC(=O)[C@H](Cc1cn(CCNC(=O)[C@H](CCCNC(=N)N)NC(=O)[C@H](CC(C)C)NC(=O)CCC(=O)O)nn1)NC(=O)CN1CCN(CC(=O)O)CCN(CC(=O)O)CCN(CC(=O)O)CC1)C(=O)N[C@H](C(=O)N[C@@H](CC(C)C)C(=O)O)C(C)(C)C
1.85	153	94	5.5	10	0.09	4	8.4	0.08	2	5.7	12.3	337	Active	Active	63.7	60	Active	65.6	Active	Cc1cc(O)cc(C)c1C[C@H](NC(=O)[C@@H]1CCCN1C(=O)[C@H](CCCNC(=N)N)NC(=O)[C@H](CCCNC(=N)N)N(C)C(=O)[C@@H]1CCCN1C(=O)[C@H](CCCCN)NC(=O)[C@@H](CO)NC(=O)[C@@H](CO)NC(=O)[C@@H](CO)NC(=O)[C@H](Cc1cn(CCNC(=O)[C@H](CCCNC(=N)N)NC(=O)[C@H](CC(C)C)NC(=O)C2OC2C(=O)O)nn1)NC(=O)CN1CCN(CC(=O)O)CCN(CC(=O)O)CCN(CC(=O)O)CC1)C(=O)N[C@H](C(=O)N[C@@H](CC(C)C)C(=O)O)C(C)(C)C (stereo not given in full)
